{"source": "paper PMC4435052", "about": "(Combinatorial Chemistry & High Throughput Screening, 2015)", "key": {"[1]": {"target": "MgcRacGAP(345-618) GAP domain (Homo sapiens, UniProt Q9H0H5)", "sequence (Q9H0H5 345-618)": "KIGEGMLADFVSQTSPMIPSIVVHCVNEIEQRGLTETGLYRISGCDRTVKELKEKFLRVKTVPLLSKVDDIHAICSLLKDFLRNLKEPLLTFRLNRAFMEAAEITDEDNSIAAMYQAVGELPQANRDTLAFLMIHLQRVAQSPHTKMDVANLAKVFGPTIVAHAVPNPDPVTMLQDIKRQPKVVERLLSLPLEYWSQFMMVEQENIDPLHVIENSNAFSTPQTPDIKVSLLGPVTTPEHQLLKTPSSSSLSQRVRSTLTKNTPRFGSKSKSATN", "assay": "Primary biochemical GAP activity assay, Rac1", "summary_of_the_method": "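Rac1(F28L) 600 nM with MgcRacGAP(345-618) at 2 nM in 15 mM Hepes pH 7.5, 20 mM NaCl, 1 mM EGTA, 0.02% Tween 20, 0.1 mg/mL BSA, 2% DMSO, 150 µM GTP; 2 h at room temperature. GDP detected by ADP Hunter Plus at half volumes (resorufin ex 530/em 590 nm). Test compound at 0.1-100 µM, with or without protein pre-incubation before GTP; n=8; control-normalized, fits constrained 0-100%.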"}, "[2]": {"target": "T1, BCR(1010-1271) GAP domain (Homo sapiens, UniProt P11274)", "T1 sequence (P11274 1010-1271)": "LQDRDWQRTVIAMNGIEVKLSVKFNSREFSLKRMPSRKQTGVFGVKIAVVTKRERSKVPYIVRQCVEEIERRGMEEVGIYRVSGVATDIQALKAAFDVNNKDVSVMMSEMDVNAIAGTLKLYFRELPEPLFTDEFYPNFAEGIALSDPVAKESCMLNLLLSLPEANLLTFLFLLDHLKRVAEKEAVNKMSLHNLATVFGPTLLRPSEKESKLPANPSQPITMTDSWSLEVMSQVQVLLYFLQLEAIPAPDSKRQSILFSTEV", "assay": "Counter/selectivity GAP activity assay with BCR GAP domain in place of MgcRacGAP", "format": "biochemical", "summary_of_the_method": "(§1)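 Same buffer as the primary assay: Rac1(F28L) 600 nM, 150 µM GTP, 2% DMSO, 2 h at room temperature. GAP domain is BCR(1010-1271) at 200 nM or p50RhoGAP(205-439) at 50 nM, doses set for similar signal window. Test compound at 0.1-100 µM, with or without pre-incubation before GTP start. Read-out is ADP Hunter Plus fluorescence (ex 530/em 590 nm), normalized to plate controls.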"}, "[3]": {"target": "T2, p50RhoGAP(205-439) GAP domain (Mus musculus, UniProt Q5FWK3)", "T2 sequence (Q5FWK3 205-439)": "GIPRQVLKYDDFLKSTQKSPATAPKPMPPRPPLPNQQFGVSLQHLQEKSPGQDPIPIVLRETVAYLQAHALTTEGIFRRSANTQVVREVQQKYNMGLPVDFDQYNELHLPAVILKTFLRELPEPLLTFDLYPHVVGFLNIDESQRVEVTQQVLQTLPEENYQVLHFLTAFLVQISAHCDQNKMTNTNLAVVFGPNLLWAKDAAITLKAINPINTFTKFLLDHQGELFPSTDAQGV", "assay": "Selectivity GAP activity assay with p50RhoGAP GAP domain", "format": "biochemical", "summary_of_the_method": "as §1"}, "[4]": {"target": "MgcRacGAP GAP activity on wild type Rac1 (Homo sapiens, UniProt Q9H0H5)", "sequence (Q9H0H5 345-618)": "as the sequence (Q9H0H5 345-618) above", "assay": "Single turnover GAP assay with GTP-loaded wild type Rac1", "format": "biochemical", "settings": "GTP-loaded wild type Rac1, 50 µM"}, "[5]": {"target": "MgcRacGAP-stimulated activity of wild type Rac1 (Homo sapiens, UniProt Q9H0H5)", "sequence (Q9H0H5 345-618)": "as the sequence (Q9H0H5 345-618) above", "assay": "Multiple-turnover GTPase assay with wild type Rac1", "format": "biochemical", "settings": "wild type Rac1, data not shown", "summary_of_the_method": "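Wild-type Rac1 […] in the 2x mix, combined with test compound in GTPase/GAP buffer. MgcRacGAP serially diluted in (0.1-100 nM) and held 2 h at room temperature. Started with 2x GTP (10 µM) and run 2 h more. Remaining GTP read by GTPase-Glo reagent (30 min), then detection solution; luminescence read after 10 min.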"}, "[6]": {"target": "Rac1-MgcRacGAP complex (Homo sapiens, UniProt P63000+Q9H0H5, Q61L)", "sequence (Q9H0H5 345-618, stated change not applied, one chain of several)": "as the sequence (Q9H0H5 345-618) above", "assay": "MgcRacGAP - Rac1 Q61L binding assay, bio-layer interferometry", "settings": "12.5-50 µM, dose dependent"}, "[7]": {"system": "MDA-MB-231 cells", "assay": "Cell proliferation by live cell imaging", "format": "cell-based, human", "summary_of_the_method": "(§2)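 Cells cultured in EMEM, DMEM or RPMI 1640 with 10% FBS, seeded at 1,600 cells/well 6-12 h before treatment. Exposed up to 72 h to test compound (5-80 µM), DMSO as negative control, or 20 µM benzethonium chloride as kill control. CellTox Green in medium; live imaging gave toxicity (green fluorescence) and proliferation (phase-contrast confluency). Replicate sets.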"}, "[8]": {"system": "MDA-MB-231 cells", "assay": "Cytotoxicity, CellTox Green live cell imaging", "format": "cell-based, human", "summary_of_the_method": "as §2"}, "[9]": {"system": "RWPE-1 cells", "assay": "Cell viability dose response in slow growing cells", "format": "cell-based, human", "settings": "72 h dose response 5-80 µM", "summary_of_the_method": "as §2"}, "[10]": {"system": "HeLa cells", "format": "cell-based, human", "summary_of_the_method": "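HeLa cells synchronized by double thymidine block: 2 mM thymidine at plating for 19 h, three PBS washes, release into fresh medium, second 2 mM block 9 h later, washed after 16 h. Released with or without test compound (10-80 µM) or nocodazole (165 nM). Tracked by live-cell phase imaging for cell rounding and death.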"}, "[11]": {"system": "A549 cells", "assay": "FUCCI cell cycle reporter assay", "format": "cell-based, human", "settings": "80 µM, from 6 h after exposure", "summary_of_the_method": "(§3)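 A549 cells at 50,000/well received Premo gemini-GFP (G2/M) and Cdt-RFP (G1/S) 1:1 24 h after plating. After overnight incubation, replated at 1,600 cells/well. Imaged hourly by phase contrast, green and red fluorescence. 14 h later given 80 µM test compound, DMSO, or 20 µM benzethonium chloride, then followed hourly.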"}, "[12]": {"system": "HeLa cells", "assay": "Immunofluorescence analysis of cell division morphology", "format": "cell-based, human", "settings": "25 µM, 48 h", "summary_of_the_method": "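HeLa cells on fibronectin-coated coverslips, treated 3-48 h with DMSO or 25 µM test compound. Fixed in ice-cold methanol and stained with mouse anti-α-tubulin and goat anti-MgcRacGAP. Detected with Alexa Fluor 488 and 647 secondaries; DAPI-containing mountant. Imaged by widefield fluorescence microscopy.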"}, "[13]": {"system": "A549 cells", "format": "cell-based, human", "settings": "25 µM", "summary_of_the_method": "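A549 cells in chamber slides, treated 3-48 h with DMSO or 25 µM test compound. Stained with phalloidin, Hoechst 33342, anti-α-tubulin and anti-MgcRacGAP. Cells scored as normal (mononuclear), mitotic (rounded), multinuclear or dead in at least eight random fields per condition. Reported as average percentage per time point.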"}, "[14]": {"system": "A549 cells", "assay": "Cellular movement, tracking of individual cells in 2D culture", "format": "cell-based, human", "settings": "25 µM, 24 h", "summary_of_the_method": "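A549 cells seeded at 10,000/well and given DMSO or 25 µM test compound 6 h later. Imaged every 5 min with a 20x objective for 24 h. Randomly chosen cells tracked individually to trace movement in 2D.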"}, "[15]": {"system": "MDA-MB-231 cells", "assay": "Scratch-wound Matrigel invasion", "format": "cell-based, human", "settings": "10-40 µM, increasing concentrations", "summary_of_the_method": "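MDA-MB-231 cells at 40,000/well on Matrigel-precoated plates. After 16 h, near-confluent monolayers scratched, washed and overlaid with Matrigel (8 mg/mL). After 30 min at 37°C, medium with DMSO or test compound (10-40 µM final) added. Scratch-wound imaging followed; relative wound density computed per image; n=4.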"}, "[16]": {"system": "A549 cells", "assay": "Cytotoxicity by live cell imaging", "format": "cell-based, human", "settings": "80 µM", "summary_of_the_method": "as §3"}, "[17]": {"system": "essential replicative helicase of Staphylococcus aureus", "settings": "80 µM, ref PubChem AID 485395; cited from earlier work"}, "[18]": {"settings": "proteins pre-incubated with compound before GTP addition"}, "[19]": {"settings": "dose response 0.1-100 µM, no pre-incubation"}, "[20]": {"settings": "prolonged periods of time, data not shown"}}, "note": "Entries after “also recorded” stand apart in the source; their conditions may differ."}
{"smiles": "Cl.Cl.c1cc2cc(C3=NCCN3)ccc2cc1C1=NCCN1", "note": "[MINC1, 2,6-bis(4,5-dihydro-1H-imidazol-2-yl)naphthalene dihydrochloride]", "values": [{"measurement": "maximum inhibition reached by dose response curves", "setting": "[1]", "value": "80-90%"}, {"measurement": "IC50", "setting": "[1]; IC50 MgcRacGAP, dose response 0.1-100 µM, no pre-incubation", "value": "15 ± 5", "unit": "µM"}, {"measurement": "Hill slope", "setting": "[1]; dose response, no pre-incubation", "value": 0.9}, {"measurement": "Hill slope, pre-incubation", "setting": "[1]; [18]", "value": 0.7}, {"measurement": "activity towards BCR", "setting": "[2]; [19]", "value": "no detectable activity"}, {"measurement": "activity towards BCR, pre-incubation", "setting": "[2]; [18]", "value": "no detectable activity"}, {"measurement": "activity towards p50RhoGAP", "setting": "[3]; [19]", "value": "no detectable activity"}, {"measurement": "activity towards p50RhoGAP, pre-incubation", "setting": "[3]; [18]", "value": "no detectable activity"}, {"measurement": "effect on MgcRacGAP GAP activity, single turnover assay", "setting": "[4]", "value": "no effect"}, {"measurement": "inhibition of MgcRacGAP-stimulated activity, multiple-turnover assay", "setting": "[5]", "value": "did not detect any notable inhibition"}, {"measurement": "dissociation of Rac1-MgcRacGAP complex", "setting": "[6]", "value": "slowed down the dissociation process; also recorded: decreased dissociation rate"}, {"measurement": "IC50", "setting": "[7]; Homo sapiens, MDA-MB-231, 48 h, read-out: IC50 cell proliferation", "value": 17, "unit": "µM"}, {"measurement": "concentration that caused cell proliferation to cease", "setting": "[7]; highly proliferative cells", "value": "≥ 20", "unit": "µM"}, {"measurement": "concentration at which cell death was observed", "setting": "[8]; [20]", "value": 80, "unit": "µM"}, {"measurement": "cell toxicity at concentrations that stop proliferation", "setting": "[8]; ≥20 µM, highly proliferative cells", "value": "without detectable cell toxicity"}, {"measurement": "effect on cell viability in slow growing cells", "setting": "[9]", "value": "negligible effects on cell viability"}, {"measurement": "time to cell rounding, non-synchronized cells", "setting": "[10]; after compound addition", "value": "approximately 3 h"}, {"measurement": "time to cell rounding, synchronized cells", "setting": "[10]; after release from double thymidine block", "value": "8 to 10", "unit": "h"}, {"measurement": "concentration at which cell death was observed", "setting": "[10]; [20]", "value": 80, "unit": "µM"}, {"measurement": "cell cycle state", "setting": "[11]", "value": "arrested in G2/M-phase"}, {"measurement": "multinucleated cells versus control", "setting": "[12]", "value": "showed more multinucleated cells"}, {"measurement": "time of peak of cells with mitotic phenotype", "setting": "[13]", "value": "≤ 9", "unit": "h"}, {"measurement": "percentage of multinucleated cells", "setting": "[13]; during 24h treatment", "value": "increased over time"}, {"measurement": "cell motility", "setting": "[14]", "value": "lost almost all motility"}, {"measurement": "wound-healing rate", "setting": "[15]", "value": "decreased wound-healing rates; also recorded: decreasing ability to migrate"}, {"measurement": "tolerance of high concentration", "setting": "[16]", "value": "could tolerate such high concentrations"}, {"measurement": "reported bioactivity", "setting": "[17]", "value": "marginal activity"}]}
